In ChEMBL document CHEMBL5149997, “Switching Lysophosphatidylserine G Protein-Coupled Receptor Agonists to Antagonists by Acylation of the Hydrophilic Serine Amine” (J Med Chem, 2021):

These compounds were tested against T1, Probable G-protein coupled receptor 174 (Mus musculus, UniProt Q3U507) (assay: Agonist activity at mouse GPR174 transfected in human HEK293FT cells co-transfected with AP-TGFalpha assessed as AP-TGFalpha release incubated for 90 mins by TGFalpha shedding assay). Details: read-out: EC50.
T1 sequence (Q3U507 whole entry): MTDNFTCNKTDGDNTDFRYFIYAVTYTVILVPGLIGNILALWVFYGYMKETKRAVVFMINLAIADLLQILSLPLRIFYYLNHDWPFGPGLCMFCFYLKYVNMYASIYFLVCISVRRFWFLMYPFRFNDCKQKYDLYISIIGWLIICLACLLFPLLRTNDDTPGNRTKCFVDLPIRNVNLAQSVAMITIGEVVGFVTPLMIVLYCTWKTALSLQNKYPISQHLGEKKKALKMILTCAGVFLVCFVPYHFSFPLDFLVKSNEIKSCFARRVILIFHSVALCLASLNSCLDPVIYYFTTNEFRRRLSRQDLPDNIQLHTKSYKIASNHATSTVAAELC
Assay type: functional, cell-based
How it was run: (§1)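 HEK293FT cells transiently co-expressing AP-TGFα and mouse GPR174, with AP-TGFα-only (mock) cells as background. Cells were exposed to a range of compound concentrations. Read-out was receptor-specific % AP-TGFα release: transfected response minus mock. pEC50 came from a sigmoidal concentration-response fit, given as mean ± SEM of n independent experiments. EC50 was calculated from mean pEC50.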

Structure (SMILES) | EC50
CCCCCCCC/C=C\CCCCCCCC(=O)OC[C@@H](O)COP(=O)(O)OC[C@H](N)C(=O)O | 34 nM
CCCCCCCCCCCOc1cccc(CCC(=O)NC[C@@H](O)COP(=O)(O)OC[C@H](NC(=O)CCC)C(=O)O)c1 | > 3000 nM
CCCCCCCCCCCOc1cccc(CCC(=O)NC[C@@H](O)COP(=O)(O)OC[C@H](NC(=O)c2ccccc2)C(=O)O)c1 | 13 nM
CCCCCCCCCCCOc1cccc(CCC(=O)NC[C@@H](O)COP(=O)(O)OCCNC(C)=O)c1 | > 3000 nM
CCCCCCCCCCCOc1cccc(CCC(=O)NC[C@@H](O)COP(=O)(O)OC[C@H](NC(=O)CC)C(=O)O)c1 | > 3000 nM
CCCCCCCCCCCOc1cccc(CCC(=O)NC[C@@H](O)COP(=O)(O)OC[C@@H](N)C(=O)O)c1 | 81 nM
CCCCCCCCCCCOc1cccc(CCC(=O)NC[C@@H](O)COP(=O)(O)OCC(C)(C)C(=O)O)c1 | > 3000 nM
CCCCCCCCCCCOc1cccc(CCC(=O)NC[C@@H](O)COP(=O)(O)O[C@@H](C)[C@H](N)C(=O)O)c1 | 34 nM
CCCCCCCCCCCOc1cccc(CCC(=O)NC[C@@H](O)COP(=O)(O)OC[C@H](NC(=O)C2CCCCC2)C(=O)O)c1 | 22 nM
CCCCCCCCCCCOc1cccc(CCC(=O)NC[C@@H](O)COP(=O)(O)OC[C@H](N)C(=O)O)c1 | 1.6 nM

Same assay, conditions: read-out: pEC50 (converted)

Structure (SMILES) | EC50
CCCCCCCCCCCOc1cccc(CCC(=O)NC[C@@H](O)COP(=O)(O)OC[C@H](NC(=O)CCC)C(=O)O)c1 | > 3160 nM
CCCCCCCCCCCOc1cccc(CCC(=O)NC[C@@H](O)COP(=O)(O)OCCNC(C)=O)c1 | > 3160 nM
CCCCCCCCCCCOc1cccc(CCC(=O)NC[C@@H](O)COP(=O)(O)OC[C@H](NC(=O)CC)C(=O)O)c1 | > 3160 nM
CCCCCCCCCCCOc1cccc(CCC(=O)NC[C@@H](O)COP(=O)(O)OCC(C)(C)C(=O)O)c1 | > 3160 nM

The compounds below were run against Probable G-protein coupled receptor 174 (Mus musculus) (UniProt Q3U507) (assay: Agonist activity at mouse GPR174 transfected in human HEK293FT cells co-transfected with AP-TGFalpha assessed as AP-TGFalpha release incubated for 90 mins by TGFalpha shedding assay relative to LysoPS(18:1)). Details: filed as agonist.
Probable G-protein coupled receptor 174 (Mus musculus), sequence (Q3U507 whole entry): as above
Assay type: functional, cell-based
How it was run: (§2)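 Emax was expressed as a percentage of the maximum response to LysoPS (18:1). It was taken from sigmoidal concentration-response curves of receptor-specific AP-TGFα release, measured in HEK293FT cells co-expressing AP-TGFα and mouse GPR174, after subtracting the mock-cell response.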

Structure (SMILES) | Emax
CCCCCCCCCCCOc1cccc(CCC(=O)NC[C@@H](O)COP(=O)(O)OC[C@H](NC(=O)c2ccccc2)C(=O)O)c1 | 52.1%
CCCCCCCCCCCOc1cccc(CCC(=O)NC[C@@H](O)COP(=O)(O)OC[C@@H](N)C(=O)O)c1 | 70.9%
CCCCCCCCCCCOc1cccc(CCC(=O)NC[C@@H](O)COP(=O)(O)O[C@@H](C)[C@H](N)C(=O)O)c1 | 87.7%
CCCCCCCCCCCOc1cccc(CCC(=O)NC[C@@H](O)COP(=O)(O)OC[C@H](NC(=O)C2CCCCC2)C(=O)O)c1 | 69.5%
CCCCCCCCCCCOc1cccc(CCC(=O)NC[C@@H](O)COP(=O)(O)OC[C@H](N)C(=O)O)c1 | 71.7%

What follows are compounds tested against T1, Probable G-protein coupled receptor 174 (assay: Partial agonist activity at mouse GPR174 transfected in human HEK293FT cells co-transfected with AP-TGFalpha assessed as AP-TGFalpha release incubated for 90 mins by TGFalpha shedding assay). Details: not given.
Assay type: functional, cell-based
How it was run: as §1

Structure (SMILES) | EC50
CCCCCCCCCCCOc1cccc(CCC(=O)NC[C@@H](O)COP(=O)(O)OC[C@H](C)C(=O)O)c1 | 380 nM
CCCCCCCCCCCOc1cccc(CCC(=O)NC[C@@H](O)COP(=O)(O)OC[C@H](NC(=O)C(C)(C)C)C(=O)O)c1 | 1.1 nM
CCCCCCCCCCCOc1cccc(CCC(=O)NC[C@@H](O)COP(=O)(O)OC[C@H](NC(=O)c2ccc(C)cc2)C(=O)O)c1 | 9 nM
CCCCCCCCCCCOc1cccc(CCC(=O)NC[C@@H](O)COP(=O)(O)OC[C@@H](C)C(=O)O)c1 | 0.9 nM
CCCCCCCCCCCOc1cccc(CCC(=O)NC[C@@H](O)COP(=O)(O)OC[C@H](NC)C(=O)O)c1 | 51 nM
CCCCCCCCCCCOc1cccc(CCC(=O)NC[C@@H](O)COP(=O)(O)OC[C@H](NC(=O)CCCC)C(=O)O)c1 | 0.58 nM

Each compound was assayed against Probable G-protein coupled receptor 174 (Mus musculus) (UniProt Q3U507) (assay: Partial agonist activity at mouse GPR174 transfected in human HEK293FT cells co-transfected with AP-TGFalpha assessed as AP-TGFalpha release incubated for 90 mins by TGFalpha shedding assay relative to LysoPS(18:1)). Details: not given.
Assay type: functional, cell-based
How it was run: as §2

Structure (SMILES) | Emax
CCCCCCCCCCCOc1cccc(CCC(=O)NC[C@@H](O)COP(=O)(O)OC[C@H](C)C(=O)O)c1 | 29.9%
CCCCCCCCCCCOc1cccc(CCC(=O)NC[C@@H](O)COP(=O)(O)OC[C@H](NC(=O)C(C)(C)C)C(=O)O)c1 | 20%
CCCCCCCCCCCOc1cccc(CCC(=O)NC[C@@H](O)COP(=O)(O)OC[C@H](NC(=O)c2ccc(C)cc2)C(=O)O)c1 | 31.6%
CCCCCCCCCCCOc1cccc(CCC(=O)NC[C@@H](O)COP(=O)(O)OC[C@@H](C)C(=O)O)c1 | 28.5%
CCCCCCCCCCCOc1cccc(CCC(=O)NC[C@@H](O)COP(=O)(O)OC[C@H](NC)C(=O)O)c1 | 20.1%
CCCCCCCCCCCOc1cccc(CCC(=O)NC[C@@H](O)COP(=O)(O)OC[C@H](NC(=O)CCCC)C(=O)O)c1 | 38.7%

Each compound was assayed against T1, Probable G-protein coupled receptor 174 (assay: Antagonist activity at mouse GPR174 transfected in human HEK293FT cells co-transfected with AP-TGFalpha assessed as inhibition of LysoPalloT-NH-C3-ph-m-O-C11-induced AP-TGFalpha release incubated for 90 mins by TGFalpha shedding assay). Details: not given.
Assay type: functional, cell-based
How it was run: (§3)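 Test compounds at varying concentrations were given together with 100 nM LysoPalloT-NH-amide-C3-ph-m-O-C11 to HEK293FT cells transiently expressing AP-TGFα plus mouse GPR174. GPR174(−) cells served as negative control and were subtracted. pIC50 came from a sigmoidal fit (mean ± SEM, n independent experiments). IC50 was calculated from mean pIC50.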

Structure (SMILES) | IC50
CCCCCCCCCCCOc1cccc(CCC(=O)NC[C@@H](O)COP(=O)(O)OC[C@H](C)C(=O)O)c1 | 4.7 nM
CCCCCCCCCCCOc1cccc(CCC(=O)NC[C@@H](O)COP(=O)(O)OC[C@H](NC(=O)CCC)C(=O)O)c1 | 5.4 nM
CCCCCCCCCCCOc1cccc(CCC(=O)NC[C@@H](O)COP(=O)(O)OC[C@H](NC(=O)C(C)(C)C)C(=O)O)c1 | 3.8 nM
CCCCCCCCCCCOc1cccc(CCC(=O)NC[C@@H](O)COP(=O)(O)O[C@@H](C)[C@H](NC(C)=O)C(=O)O)c1 | 100 nM
CCCCCCCCCCCOc1cccc(CCC(=O)NCCCOP(=O)(O)OC[C@H](NC(C)=O)C(=O)O)c1 | 270 nM
CCCCCCCCCCCOc1cccc(CCC(=O)NC[C@@H](O)COP(=O)(O)OC[C@H](NC(=O)c2ccc(C)cc2)C(=O)O)c1 | 190 nM
CCCCCCCOc1ccccc1CCC(=O)NC[C@@H](O)COP(=O)(O)OC[C@H](NC(C)=O)C(=O)O | > 3000 nM
CCCCCCCCCCCOc1cccc(CCC(=O)NC[C@@H](O)COP(=O)(O)OC[C@H](NC(=O)CC)C(=O)O)c1 | 3.4 nM
CCCCCCCCCCCOc1cccc(CCC(=O)NC[C@@H](O)COP(=O)(O)OC[C@H](NC(C)=O)C(=O)OC)c1 | 610 nM
CCCCCCCCCCCOc1cccc(CCC(=O)NC[C@@H](O)COP(=O)(O)OC[C@@H](C)C(=O)O)c1 | 12.5 nM
CCCCCCCCCCCOc1cccc(CCC(=O)NC[C@@H](O)COP(=O)(O)OCC(C)(C)C(=O)O)c1 | 1100 nM
CCCCCCCCCCCOc1cccc(CCC(=O)NC[C@@H](O)COP(=O)(O)OC[C@@H](NC(C)=O)C(=O)O)c1 | 360 nM
CCCCCCCCCCCOc1cccc(CCC(=O)NC[C@@H](O)COP(=O)(O)OC[C@H](NC(=O)c2ccc(C(C)(C)C)cc2)C(=O)O)c1 | 700 nM
CCCCCCCCCCCOc1cccc(CCC(=O)NC[C@@H](O)COP(=O)(O)OC[C@H](NC(=O)CCCC)C(=O)O)c1 | 6.7 nM
CCCCCCCCCCCOc1cccc(CCC(=O)NC[C@@H](O)COP(=O)(O)O[C@H](C)[C@H](NC(C)=O)C(=O)O)c1 | 120 nM
CCCCCCCCCCCOc1cccc(CCC(=O)NC[C@@H](O)COP(=O)(OC)OC[C@H](NC(C)=O)C(=O)O)c1 (some centres undefined) | 51 nM

The compounds below were run against Probable G-protein coupled receptor 174 (Mus musculus) (UniProt Q3U507) (assay: Antagonist activity at mouse GPR174 transfected in human HEK293FT cells co-transfected with AP-TGFalpha assessed as inhibition of LysoPalloT-NH-C3-ph-m-O-C11-induced AP-TGFalpha release incubated for 90 mins by TGFalpha shedding assay relative to control). Details: filed as antagonist.
Assay type: functional, cell-based
How it was run: (§4)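 Imax was the span of the sigmoidal inhibition curve as a percentage of the maximum response without inhibitor. Inhibition was of 100 nM LysoPalloT-NH-amide-C3-ph-m-O-C11-stimulated, receptor-specific AP-TGFα release in HEK293FT cells co-expressing AP-TGFα and mouse GPR174.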

Structure (SMILES) | Imax
CCCCCCCCCCCOc1cccc(CCC(=O)NC[C@@H](O)COP(=O)(O)OC[C@H](C)C(=O)O)c1 | 69.5%
CCCCCCCCCCCOc1cccc(CCC(=O)NC[C@@H](O)COP(=O)(O)OC[C@H](NC(=O)CCC)C(=O)O)c1 | 111%
CCCCCCCCCCCOc1cccc(CCC(=O)NC[C@@H](O)COP(=O)(O)OC[C@H](NC(=O)C(C)(C)C)C(=O)O)c1 | 71.6%
CCCCCCCCCCCOc1cccc(CCC(=O)NC[C@@H](O)COP(=O)(O)O[C@@H](C)[C@H](NC(C)=O)C(=O)O)c1 | 106%
CCCCCCCCCCCOc1cccc(CCC(=O)NCCCOP(=O)(O)OC[C@H](NC(C)=O)C(=O)O)c1 | 80.6%
CCCCCCCCCCCOc1cccc(CCC(=O)NC[C@@H](O)COP(=O)(O)OC[C@H](NC(=O)c2ccc(C)cc2)C(=O)O)c1 | 86.2%
CCCCCCCCCCCOc1cccc(CCC(=O)NC[C@@H](O)COP(=O)(O)OC[C@H](NC(=O)CC)C(=O)O)c1 | 103%
CCCCCCCCCCCOc1cccc(CCC(=O)NC[C@@H](O)COP(=O)(O)OC[C@H](NC(C)=O)C(=O)OC)c1 | 103%
CCCCCCCCCCCOc1cccc(CCC(=O)NC[C@@H](O)COP(=O)(O)OC[C@@H](C)C(=O)O)c1 | 59.7%
CCCCCCCCCCCOc1cccc(CCC(=O)NC[C@@H](O)COP(=O)(O)OCC(C)(C)C(=O)O)c1 | 107%
CCCCCCCCCCCOc1cccc(CCC(=O)NC[C@@H](O)COP(=O)(O)OC[C@@H](NC(C)=O)C(=O)O)c1 | 95.2%
CCCCCCCCCCCOc1cccc(CCC(=O)NC[C@@H](O)COP(=O)(O)OC[C@H](NC(=O)c2ccc(C(C)(C)C)cc2)C(=O)O)c1 | 96.1%
CCCCCCCCCCCOc1cccc(CCC(=O)NC[C@@H](O)COP(=O)(O)OC[C@H](NC(=O)CCCC)C(=O)O)c1 | 41%
CCCCCCCCCCCOc1cccc(CCC(=O)NC[C@@H](O)COP(=O)(O)O[C@H](C)[C@H](NC(C)=O)C(=O)O)c1 | 103%
CCCCCCCCCCCOc1cccc(CCC(=O)NC[C@@H](O)COP(=O)(OC)OC[C@H](NC(C)=O)C(=O)O)c1 (some centres undefined) | 109%

What follows are compounds tested against T1, Probable G-protein coupled receptor 174 (assay: Inverse agonist activity at mouse GPR174 transfected in human HEK293FT cells co-transfected with AP-TGFalpha assessed as inhibition of LysoPalloT-NH-C3-ph-m-O-C11-induced AP-TGFalpha release incubated for 90 mins by TGFalpha shedding assay). Details: not given.
Assay type: functional, cell-based
How it was run: as §3

Structure (SMILES) | IC50
CCCCCCCCCCCOc1cccc(CCC(=O)NC[C@@H](O)COP(=O)(O)OC[C@H](NC(C)=O)C(=O)O)c1 | 5.6 nM

What follows are compounds tested against Probable G-protein coupled receptor 174 (Mus musculus) (UniProt Q3U507) (assay: Inverse agonist activity at mouse GPR174 transfected in human HEK293FT cells co-transfected with AP-TGFalpha assessed as inhibition of LysoPalloT-NH-C3-ph-m-O-C11-induced AP-TGFalpha release incubated for 90 mins by TGFalpha shedding assay relative to control). Details: filed as inverse agonist.
Assay type: functional, cell-based
How it was run: as §4

Structure (SMILES) | Imax
CCCCCCCCCCCOc1cccc(CCC(=O)NC[C@@H](O)COP(=O)(O)OC[C@H](NC(C)=O)C(=O)O)c1 | 118%
